Data published in ChEMBL document CHEMBL1121936, “Apyrogenic, adjuvant-active N-acetylmuramyl-dipeptides” (1982).
Values joined by “and” are separate entries in the source; they are usually repeats but may differ in a detail not shown here. Equal values may be shown once.

Key:
Format in all cases: functional
[1] = tested on: Oryctolagus cuniculus; experiment: Febrile responses of compound was measured in rabbit after iv injection at the dose of 1 mg/kg
Procedure, shortened: (§1)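 Rabbits (strain HYL A, 3–3.5 kg), three per specimen, per French/European pharmacopoeia. Compound dissolved in pyrogen-free isotonic saline and given iv, first at 1 mg/kg. Rectal temperature recorded continuously and automatically. A specimen was judged nonpyrogenic if no rabbit rose above 0.5 °C; such specimens then went on to 3, 5 and 10 mg/kg. ΔT reported per rabbit, with the mean.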

[2] = tested on: Oryctolagus cuniculus; experiment: Febrile responses of compound was measured in rabbit after iv injection at the dose of 3 mg/kg; procedure, shortened: as §1
[3] = tested on: Oryctolagus cuniculus; experiment: Febrile responses of compound was measured in rabbit after iv injection at the dose of 5 mg/kg; procedure, shortened: as §1
[4] = tested on: Mus musculus; experiment: Adjuvant activity was measured after sc administration in phosphate buffer saline (PBS) to mice with BSA and expressed as primary response
Procedure, shortened: (§2)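 Female Swiss mice, 5–6 weeks old. BSA antigen given sc in PBS: 0.5 mg to prime, then 0.1 mg one month later as boost. Glycopeptide (0.1 mg) given with the priming injection. Sera pooled on day 21 for the primary titer; on day 37 sera titrated individually for the secondary titer. Titer is log of highest serum dilution agglutinating BSA-coated sheep RBC (passive hemagglutination). Student's t test vs controls.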

[5] = tested on: Mus musculus; experiment: Adjuvant activity was measured after sc administration in phosphate buffer saline (PBS) to mice with BSA and expressed as secondary response; procedure, shortened: as §2
[6] = tested on: Klebsiella pneumoniae; experiment: Protective activity against Klebsiella pneumoniae was measured as difference between the percentage of survivors in treated group and its respective control group; parameters: concentration or dose not given beside the values
Procedure, shortened: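 Mice, 24 per group. Compound given iv at 100 μg on day 0; on day +1, intramuscular challenge with 10^4 K. pneumoniae. Mortality followed from day 1 to day 15. Protection is the percentage of survivors in the treated group minus that in its control group at day +15.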

[7] = tested on: Klebsiella pneumoniae; experiment: Protective activity against Klebsiella pneumoniae was measured as number of survivors to the number of total animals used; 10/24
[8] = tested on: Oryctolagus cuniculus; experiment: Febrile responses of compound was measured in rabbit after iv injection at the dose of 10 mg/kg; procedure, shortened: as §1
[9] = tested on: Klebsiella pneumoniae; experiment: Protective activity against Klebsiella pneumoniae was measured as number of survivors to the number of total animals used; 0/24
[10] = tested on: Klebsiella pneumoniae; experiment: Protective activity against Klebsiella pneumoniae was measured as number of survivors to the number of total animals used; 16/24
[11] = tested on: Klebsiella pneumoniae; experiment: Protective activity against Klebsiella pneumoniae was measured as number of survivors to the number of total animals used; 7/24
[12] = tested on: Klebsiella pneumoniae; experiment: Protective activity against Klebsiella pneumoniae was measured as number of survivors to the number of total animals used; 3/24
[13] = tested on: Klebsiella pneumoniae; experiment: Protective activity against Klebsiella pneumoniae was measured as number of survivors to the number of total animals used; 4/24
[14] = tested on: Klebsiella pneumoniae; experiment: Protective activity against Klebsiella pneumoniae was measured as number of survivors to the number of total animals used; 8/24
[15] = tested on: Klebsiella pneumoniae; experiment: Protective activity against Klebsiella pneumoniae was measured as number of survivors to the number of total animals used;15/24

For `COC(=O)CC[C@H](NC(=O)[C@H](C)NC(=O)[C@@H](C)OC1C(O)C(CO)OC(O)C1NC(C)=O)C(=O)OC` (stereo partly specified), the “Delta T” value ([1]; 1 mg/kg) was 0.33 °C and 0.13 °C, the “Delta T” value ([2]; 3 mg/kg) was 0.4 °C and 0.17 °C and the “Delta T” value ([3]; 5 mg/kg) was 1.1 °C and 0.9 °C.
`CC(=O)NC1C(O)OC(CO)C(O)C1O[C@H](C)C(=O)N[C@@H](C)C(=O)N[C@@H](CCC(N)=O)C(=O)O` (stereo partly specified) was tested, and the Primary response [4] was 2.97, the Secondary response [5] was 7.35 and the “Delta T” value [1] was 0.03 °C. For the same compound, the “Delta T” value [2] was 0.9 °C.
`CCCCCOC(=O)[C@H](CCC(N)=O)NC(=O)[C@H](C)NC(=O)[C@@H](C)OC1C(O)C(CO)OC(O)C1NC(C)=O` (stereo partly specified) showed a Protection [6] of 37%, a Survivors [7] of 10 N/total and a Primary response [4] of 1.64. For the same compound, the Secondary response [5] was 7.8, the “Delta T” value [8] was 0.13 °C and the “Delta T” value [1] was 0.1 °C. The “Delta T” value [2] was 0.03 °C.
`CC(=O)NC1C(O)OC(CO)C(O)C1O[C@H](C)C(=O)N[C@@H](C)C(=O)N[C@@H](CCC(=O)O)C(=O)O` (stereo partly specified) was tested, and the “Delta T” value ([1]; 1 mg/kg) was 0.37 °C and 0.5 °C and the “Delta T” value [2] was 0.8 °C.
`CCOC(=O)[C@H](CCC(N)=O)NC(=O)[C@H](C)NC(=O)[C@@H](C)OC1C(O)C(CO)OC(O)C1NC(C)=O` (stereo partly specified) gave a Protection [6] of 0%, a Survivors [9] of 0 N/total and a Primary response [4] of 4.64. The Secondary response [5] was 9.53, the “Delta T” value ([8]; 10 mg/kg) was 0.47 °C and 0.32 °C and the “Delta T” value [1] was 0.23 °C. The “Delta T” value [2] was 0.03 °C.
With `CC(=O)NC1C(O)OC(CO)C(O)C1O[C@H](C)C(=O)N[C@@H](C)C(=O)N[C@@H](CCC(N)=O)C(N)=O` (stereo partly specified) the “Delta T” value [1] was 0.1 °C, the “Delta T” value [2] was 0.2 °C and the “Delta T” value [3] was 0.67 °C.
With `CCCCOC(=O)[C@H](CCC(N)=O)NC(=O)[C@H](C)NC(=O)[C@@H](C)OC1C(O)C(CO)OC(O)C1NC(C)=O` (stereo partly specified) the Protection [6] was 63%, the Survivors [10] was 16 N/total and the Primary response [4] was 4.21. The Secondary response [5] was 8.43, the “Delta T” value [8] was 0.3 °C and the “Delta T” value [1] was 0.03 °C. For the same compound, the “Delta T” value [2] was 0.26 °C.
In the case of `CCCOC(=O)[C@H](CCC(N)=O)NC(=O)[C@H](C)NC(=O)[C@@H](C)OC1C(O)C(CO)OC(O)C1NC(C)=O` (stereo partly specified), the Protection [6] is reported as 25%, the Survivors [11] is reported as 7 N/total and the Primary response [4] is reported as 4.64. For the same compound, the Secondary response [5] was 9.52, the Delta T [8] was 0.07 degrees C and the “Delta T” value [1] was 0.2 °C. For the same compound, the “Delta T” value [2] was 0.43 °C.
`COC(=O)[C@H](CCC(N)=O)NC(=O)[C@H](C)NC(=O)[C@@H](C)OC1C(O)C(CO)OC(O)C1NC(C)=O` (stereo partly specified) gave a Protection [6] of 8%, a Survivors [12] of 3 N/total and a Primary response [4] of 3.85. The Secondary response [5] was 8.72, the “Delta T” value [8] was 0.1 °C and the “Delta T” value [1] was 0.1 °C. For the same compound, the “Delta T” value [2] was 0.23 °C.
`CCCCCCCCCCOC(=O)[C@H](CCC(N)=O)NC(=O)[C@H](C)NC(=O)[C@@H](C)OC1C(O)C(CO)OC(O)C1NC(C)=O` (stereo partly specified) showed a Protection [6] of 12%, a Survivors [13] of 4 N/total and a Primary response [4] of 3.64. For the same compound, the Secondary response [5] was 9.1, the “Delta T” value [8] was 0.23 °C and the “Delta T” value [1] was 0.2 °C. For the same compound, the “Delta T” value [2] was 0.17 °C.
Compound `CCCCCCOC(=O)[C@H](CCC(N)=O)NC(=O)[C@H](C)NC(=O)[C@@H](C)OC1C(O)C(CO)OC(O)C1NC(C)=O` (stereo partly specified) has a Protection [6] of 29%, a Survivors [14] of 8 N/total and a Primary response [4] of 2.75. The Secondary response [5] was 7.71, the “Delta T” value [8] was 0.13 °C and the “Delta T” value [1] was 0.13 °C. The “Delta T” value [2] was 0.2 °C.
`CC(=O)N[C@H]1C(O)O[C@H](CO)[C@@H](O)[C@@H]1O[C@H](C)C(=O)N[C@@H](C)C(=O)N[C@H](CCC(=O)O)C(N)=O` (stereo partly specified) [MURAMYL DIPEPTIDE] gave a Protection [6] of 58%, a Survivors [15] of 15 N/total and a Primary response [4] of 3.64. The Secondary response [5] was 8.34 and the “Delta T” value [1] was 0.76 °C.
